V1aR counter = agonists of human V1a receptor, primary screen, counter-screen for OXTR agonist project, fluorescence, CHO-V1R cells | Vasopressin V1a receptor (Homo sapiens), P37288 | Fluo-8 calcium fluorescence, agonist mode; 0% DMSO, 100% 3 nM vasopressin | activation, % at 3 µM | 320,000 tested, 0.25% active | AID 2797, 2010;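 active means activation above the mean activation of all tested compounds plus 3 SD, per screening run, cut at about 20% in these data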;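 further: signal is peak over basal fluorescence ratio across a 100 second FLIPR read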
OXTR ag = human OXTR agonists, primary screen, fluorescence, CHO-OTR cells, Fluo-8 calcium; Fluo-8 calcium fluorescence; normalized: DMSO 0%, oxytocin 100%; AID 2435, 2010; 320,000 tested, 0.32% active; activation, % at 3 µM;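 active means activation above the mean of all tested compounds plus 3 SD, cutoff set per screening run, cut at about 20% in these data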;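 further: peak over basal fluorescence ratio from a 100 s FLIPR kinetic read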
Target sequence (P30559 whole entry, looked up): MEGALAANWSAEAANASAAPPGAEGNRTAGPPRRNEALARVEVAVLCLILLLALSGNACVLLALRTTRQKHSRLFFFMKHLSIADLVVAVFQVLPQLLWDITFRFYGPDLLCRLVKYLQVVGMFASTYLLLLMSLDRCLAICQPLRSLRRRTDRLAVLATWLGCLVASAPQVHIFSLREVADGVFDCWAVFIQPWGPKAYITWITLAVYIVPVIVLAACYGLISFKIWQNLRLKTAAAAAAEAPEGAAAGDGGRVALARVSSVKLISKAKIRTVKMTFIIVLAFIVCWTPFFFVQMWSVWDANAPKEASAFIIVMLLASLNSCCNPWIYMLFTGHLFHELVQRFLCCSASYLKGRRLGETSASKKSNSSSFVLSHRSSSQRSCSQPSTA
OXTR potentiator = human OXTR potentiators, primary screen, fluorescence, CHO-OTR cells, Fluo-8 calcium; Oxytocin receptor (Homo sapiens), P30559; Fluo-8 calcium fluorescence, potentiator mode; 0% = oxytocin EC15, 100% = EC100; activation, % at 3 µM; 320,000 tested, 0.061% active;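 active means activation above that plate's cutoff, the mean activation of tested compounds plus 3 SD, cut at about 6.6% in these data, passing the limit was not always enough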;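 further: 100% uses oxytocin at 75 nM as the full agonist control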
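Dosing: Single dose, 3.0 µM nominal final compound concentration | Material: Human OTR in CHO cells | Technique: Kinetic Fluo-8 calcium fluorescence | Benchmarks: EC15 oxytocin alone as 0%, 75 nM oxytocin as 100% | Probe or stimulus: Oxytocin at about EC15, sub-maximal agonist stimulus | Incubation: Compound 6 min at room temperature before oxytocin, 100 s read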
TRPN1 ag = zebrafish TRPN1 channel agonists, primary screen, cell-based, HEK293, calcium fluorescence; transient receptor potential cation channel N1 (TRPN1/NompC), Danio rerio; HEK293 zebrafish TRPN1-YFP, Fluo-8 calcium fluorescence; 100% = response to 87 µM carbachol; activation, % at 3 µM; 220,000 tested, 0.18% active;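 active means activation above its plate's cutoff, the mean activation of test wells on that plate plus 3 SD, cut at about 19% in these data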;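 further: 0% = DMSO alone and 100% = 87 µM carbachol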
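Material: zebrafish TRPN1-YFP in HEK293 cells. Doses: one dose of 3 µM, 0.3% DMSO. Incubation: dye 1 h 37 °C plus 30 min RT. Measured by: intracellular calcium fluorescence with Fluo-8.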
TRPML3 agonist = human TRPML3 channel agonists, primary screen, cell-based, HEK293 TRPML3-YFP, Fluo-8 calcium fluorescence, 3 µM; Mucolipin-3 (Homo sapiens), Q8TDD5; 100% = the carbachol control signal; activation, % at 3 µM; 220,000 tested, 0.29% active;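 active means activation above its plate's cutoff, the mean activation of the plate's test wells plus 3 SD, cut at about 12% in these data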;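 further: 0% = DMSO only wells and 100% = carbachol wells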
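Material: HEK293 cells stably carrying human TRPML3-YFP; compound dosing: single dose, 3 µM final nominal compound, 0.3% DMSO final; incubation: 1-h 37 °C dye load, 5-s basal, 120-s post-compound reads; technique: Fluo-8 intracellular calcium fluorescence, excitation 470-495 nm, emission 515-575 nm; read-out basis: percent activation from peak-to-basal fluorescence ratio, scaled between DMSO and carbachol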
OXTR ag confirm = human OXTR agonists, confirmation, fluorescence, CHO-OTR cells, triplicate; shares compounds with OXTR ag; activation, % at 3 µM; Fluo-8 calcium fluorescence, agonist; 390 tested, 20% active;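 active means mean activation above about 20% derived from the earlier single-dose screen, limit read from the data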;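 further: peak over minimum fluorescence ratio per well during a 100 second FLIPR read; 0% = DMSO alone and 100% = oxytocin high control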
V1aR counter 3x = V1a receptor agonists, calcium signal, counter-screen for OXTR agonist project, triplicate, fluorescence, CHO-V1R cells | shares compounds with OXTR ag | Fluo-8 calcium fluorescence | activation, % at 3 µM | 390 tested, 10% active;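 active means mean activation over triplicate exceeds the hit threshold set in the earlier primary screen, cut at about 20% in these data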;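 further: peak over basal fluorescence ratio within a 100 second read; 0% = DMSO alone and 100% = 3 nM vasopressin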
The depositor's hits bear a star; / = no result given; ! = not active in a repeat. Only some compounds are listed: those with a hit (about 0.59% of all), similar ones and a draw of the others.

SMILES	V1aR counter	OXTR ag	OXTR potentiator	TRPN1 ag	TRPML3 agonist	OXTR ag confirm	V1aR counter 3x
COc1ccccc1NC(=O)C(=O)c1cn(CC(=O)N2CCOCC2)c2ccccc12	1.9	0.5	-7.1	/	/	/	/
Nc1c(Cl)cc(-c2cn(CCC(=O)O)c(-c3ccncc3)n2)cc1Cl	0.0	-0.3	0.3	/	/	/	/
CCOc1ccc(Nc2nc(NCC3CCCO3)c3ccccc3n2)cc1 (stereo not drawn)	8.9	20.1*	-25.6	-0.1	0.3	0.1	3.3
COc1ccc(NS(=O)(=O)c2ccc(C(=O)NCC3(N4CCOCC4)CCCCC3)cc2)cc1	17.5	23.8*	-9.4	/	/	16.3	9.7
CCCN(CCC)CC(O)CN1C(=O)N(CN2C(=O)N(CC(O)CN(CCC)CCC)C(=O)C2(C)C)C(C)(C)C1=O (stereo not drawn)	0.2	0.8	-0.1	-0.5	-1.4	/	/
CCOc1ccc(S(=O)(=O)N=C(c2ccccc2)N2CCOCC2)cc1	1.6	1.1	4.7	/	/	/	/
CCn1c(=O)c2ccccc2n(Cc2ccccc2C)c1=O	0.7	-1.7	6.0	/	/	/	/
COc1ccc2nc(NC(=O)c3ccccc3O)sc2c1	15.9	20.5*	-25.5	/	/	10.8	9.4
O=C(NC12CC3CC(CC(C3)C1)C2)c1ccccc1O	2.0	23.8*	-21.4	-1.4	-0.9	-0.7	2.0
O=C(Nc1ccc(S(=O)(=O)N2CCCCC2)cc1)c1ccc(CN2CCOCC2)cc1	16.8	20.1*	-12.1	11.7	5.8	6.7	8.8
Cc1ccc(C(C)NC(=O)/C(C#N)=C\c2c(C)[nH]c3ccccc23)cc1 (stereo not drawn)	18.2	26.6*	-9.7	2.2	2.8	14.5	8.7
Cc1cnc(C(=O)OCC(=O)Nc2cc(Cl)ccc2C#N)cn1	-0.2	1.3	1.3	/	/	/	/
Cc1ccc(-c2nn(-c3ccccc3)cc2C2CC(c3cccs3)=NN2C(=O)CCCC(=O)O)cc1 (stereo not drawn)	18.7	23.1*	-11.8	2.6	0.7	7.4	2.5
CCCOc1ccc(C(=O)N2CCCc3ccccc32)cc1	-0.6	-1.9	-9.7	-0.4	0.3	/	/
COc1cc(/C=C/C(=O)OC(C)C(=O)Nc2c(C)n(C)n(-c3ccccc3)c2=O)ccc1O (stereo not drawn)	0.4	-0.4	-8.0	/	/	/	/
Cc1ccccc1OCC(=O)Nc1ccc(N2CCN(C)CC2)c(Cl)c1	12.8	19.7*	-12.9	/	/	2.6	2.4
COc1ccc(-c2nn(-c3ccccc3)cc2C2CC(c3cccs3)=NN2C(=O)CCCC(=O)O)cc1 (stereo not drawn)	7.3	7.5	-12.4	1.8	0.6	/	/
CCCC1(c2ccccc2)NC(=O)N(CC(=O)Nc2cc(C)ccc2OC)C1=O (stereo not drawn)	7.0	23.7*	-12.5	/	/	9.6	4.3
O=C(Nc1cccc(F)c1)Nc1cccc(Cl)c1	12.6	19.9*	-24.7	/	/	4.5	5.7
Cc1cccc(-n2nc3c(c2NC(=O)C2CC2)CS(=O)(=O)C3)c1C	1.0	1.3	1.1	/	/	/	/
O=C(CSc1nc(C(F)(F)F)cc(=O)[nH]1)Nc1cccc2ccccc12	-0.2	-0.8	-1.7	/	/	/	/
CC(C)(C)CC(C)(C)NCC(O)COc1c(F)cc(Br)cc1F (stereo not drawn)	13.7	23.2*	-18.6	-0.6	0.6	1.5	0.3
CC1=NN(c2ccc(Cl)cc2)C(=O)C1C(c1ccccc1O)c1c(C)[nH]n(-c2ccc(Cl)cc2)c1=O (stereo not drawn)	13.2	19.7*	-9.2	2.1	0.7	-0.5	1.0
COc1cccc(NC(=O)Nc2nc(SC)ns2)c1	9.9	11.8	-7.7	/	/	/	/
CSC1=NSC2=NC(=O)/C(=C\c3cccs3)C(=N)N12	1.5	1.9	-3.6	1.9	0.5	/	/
SMILES	V1aR counter	OXTR ag	OXTR potentiator	TRPN1 ag	TRPML3 agonist	OXTR ag confirm	V1aR counter 3x
CC(C)(C)c1ccc(C(=O)CCC(=O)OCC(=O)NCCc2ccc(S(N)(=O)=O)cc2)cc1	15.5	19.8*	-12.3	/	/	7.5	9.0
CN(C)/C=N/c1cc(=O)[nH]c(=O)n1CC1CC1	-0.1	0.6	7.8	0.3	0.7	/	/
Clc1cccc2c1Sc1ccccc1CC2N1CCNCC1 (stereo not drawn)	15.8	21.7*	-6.9	-0.6	1.0	8.4	5.4
COc1ccc(C(=O)Nc2ccc3c(c2)C(=O)NC3=O)cc1	0.7	-0.5	-1.2	/	/	/	/
Cc1ncc(CN2CCC(CO)(CCOc3ccccc3)CC2)s1	-0.4	20.5*	-6.8	2.1	1.3	0.0	0.1
CCCCn1c(N)c(N(CCOC)C(=O)COC(=O)CCOc2ccccc2C)c(=O)[nH]c1=O	2.2	-0.5	-2.6	/	/	/	/
COc1ccc(C2=NO[C@@H]3C(=O)N(C4CCCCC4)C(=O)[C@H]23)cc1OC	17.5	21.1*	-7.7	5.2	3.6	12.2	13.0
COc1ccc(OCC(O)Cn2c(=N)n(Cc3ccccc3)c3ccccc32)cc1 (stereo not drawn)	11.7	16.8	-6.0	-1.1	-1.5	/	/
O=[N+]([O-])c1ccc(NC(=S)NCc2ccc(F)cc2)cc1	14.1	22.3*	-26.8	/	/	11.9	9.9
CCSc1nsc(NC(=O)Nc2cccc(OC)c2)n1	13.1	21.7*	-25.3	/	/	11.0	11.1
CC(=O)Nc1ccc(NC(=O)CSc2nnc(NC(=O)c3cccc(F)c3)s2)cc1	0.2	0.1	-7.1	/	/	/	/
Cc1ccc(-c2c(C(=O)N/N=C/c3ccc(C)o3)nnn2-c2nonc2N)cc1	4.8	3.0	-10.5	/	/	/	/
COc1ccccc1C(=O)Nc1ccc(OCC(=O)N2CC(C)CC(C)C2)cc1 (stereo not drawn)	0.1	-0.6	-8.0	/	/	/	/
CC(C)NCC(O)Cn1c2c(c3ccccc31)CCc1c-2cnn1-c1ccccc1 (stereo not drawn)	19.4	21.8*	-22.5	0.7	2.2	11.6	6.2
COc1ccc(/C=C2/SC(=S)N(NS(=O)(=O)c3ccccc3)C2=O)cc1	3.0	-0.5	-5.8	/	/	/	/
CCSc1nsc(NC(=O)Nc2ccccc2F)n1	10.3	6.2	-16.8	/	/	/	/
COc1ccc(C(=O)CSc2nnc(-c3ccc(C)cc3)o2)cc1	1.0	0.7	0.3	-0.1	0.0	/	/
O=C(C1CCCCC1)N1CCCc2ccccc21	-1.1	29.6*	-19.6	0.2	0.2	5.2	-0.5
C=C(C)C(=O)OC1(C(F)(F)F)Oc2cc(C)ccc2NC1=O (stereo not drawn)	-1.5	-2.7	2.0	-1.9	-0.8	/	/
Cc1c(C)n2c(SCC(=O)NCc3ccc4c(c3)OCO4)nnc2[nH]c1=O	-0.6	0.6	-4.6	/	/	/	/
